Activity calls are given as the source filed them. The calls are words filed in the database; no cut-off is given here.
What was measured:
Homo sapiens [1] = organism: Homo sapiens; assay: Upregulation of HDAC1 inhibition/ERK signalling activation-mediated extracellular SOD protein expression in human THP1 cells at 1 uM after 24 hrs by ELISA; assay type: cell-based
In short: (§1)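 EC-SOD protein content was measured by ELISA in THP-1 cells after 24 h treatment, with cells collected in PBS. Cells were cultured in RPMI 1640 with 10% heat-inactivated FCS at 37 °C and 5% CO2. Values are mean ± SD of three independent experiments, compared against untreated cells.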

Homo sapiens [2] = organism: Homo sapiens; assay: Upregulation of HDAC1 inhibition/ERK signalling activation-mediated extracellular SOD mRNA expression in human THP1 cells at 1 uM after 24 hrs by RT-PCR method; assay type: cell-based
In short: (§2)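 THP-1 cells (RPMI 1640, 10% heat-inactivated FCS, 37 °C, 5% CO2) were seeded at 2.0 × 10^6 cells/dish and treated for 24 h. Cells were washed with cold PBS and lysed in TRIzol, then analysed by real-time RT-PCR normalized to 18S rRNA. Values are mean ± SD of three independent experiments, with ANOVA and Bonferroni tests.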

THP-1 [3] = assay: Effect on Cu/Zn SOD mRNA expression in human THP1 cells at 1 mM after 24 hrs by RT-PCR method; assay type: functional, cell-based; in short: as §2
THP-1 [4] = assay: Upregulation of Mn SOD mRNA expression in human THP1 cells at 1 mM after 24 hrs by RT-PCR method; assay type: functional, cell-based; in short: as §2
Homo sapiens [5] = organism: Homo sapiens; assay: Upregulation of HDAC1 inhibition/ERK signalling activation-mediated extracellular SOD protein expression in human THP1 cells at 1 mM after 24 hrs by ELISA; assay type: cell-based; in short: as §1
Homo sapiens [6] = organism: Homo sapiens; assay: Upregulation of HDAC1 inhibition/ERK signalling activation-mediated extracellular SOD mRNA expression in human THP1 cells at 1 mM after 24 hrs by RT-PCR method; assay type: cell-based; in short: as §2
[7] = target: Histone deacetylase 1 (Homo sapiens) (UniProt Q13547); assay: Inhibition of HDAC1 in human THP1 cells assessed as increase in histone H4 acetylation level at 1 mM after 12 hrs by Western blot analysis relative to control; assay type: cell-based
Histone deacetylase 1 (Homo sapiens), sequence (Q13547 whole entry, the tested form may be a part): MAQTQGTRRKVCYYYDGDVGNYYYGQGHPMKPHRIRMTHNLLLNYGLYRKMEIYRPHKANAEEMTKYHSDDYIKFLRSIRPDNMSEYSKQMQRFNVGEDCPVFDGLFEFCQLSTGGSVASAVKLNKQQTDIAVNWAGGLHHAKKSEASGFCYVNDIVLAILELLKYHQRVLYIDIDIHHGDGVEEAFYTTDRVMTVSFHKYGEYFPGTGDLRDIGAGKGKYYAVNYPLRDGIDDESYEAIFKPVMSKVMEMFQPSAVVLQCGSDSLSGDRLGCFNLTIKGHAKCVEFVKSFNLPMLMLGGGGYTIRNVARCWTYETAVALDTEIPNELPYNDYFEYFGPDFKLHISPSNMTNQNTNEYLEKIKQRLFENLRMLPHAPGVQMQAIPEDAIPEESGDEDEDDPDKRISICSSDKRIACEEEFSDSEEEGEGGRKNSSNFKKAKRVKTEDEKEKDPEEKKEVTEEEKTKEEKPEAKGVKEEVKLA
In short: (§3)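 After 12 h treatment, THP-1 whole-cell extracts (20 μg protein) were run on 12% SDS-PAGE and transferred to PVDF. Membranes were blocked with 1% BSA in PBS and probed with anti-acetyl histone H3 or H4 primary antibodies (1:1000), then a biotin-conjugated secondary antibody (1:1000). Histone loading was checked by Coomassie staining.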

[8] = target: Histone deacetylase 1 (Homo sapiens) (UniProt Q13547); assay: Inhibition of HDAC1 in human THP1 cells assessed as increase in histone H3 acetylation level at 1 mM after 12 hrs by Western blot analysis relative to control; assay type: cell-based; in short: as §3
[9] = target: Histone deacetylase (Homo sapiens) (UniProt Q13547+O15379+Q9UBN7+Q92769+Q9UQL6+Q8WUI4+Q9BY41+Q96DB2+P56524+Q9UKV0+Q969S8); assay: Inhibition of HDAC activity in human THP1 cells at 1 mM preincubated for 1 hr followed by substrate addition measured after 2 hrs by fluorescence assay relative to control; assay type: cell-based
In short: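 This is a cell-based HDAC assay. THP-1 cells at 5.0 × 10^4 cells/well were treated for 1 h, then HDAC substrate was added for 2 h at 37 °C. Lysis/developer solution followed for 15 min at 37 °C. Fluorescence was read at ex 365 nm / em 410–460 nm and compared with untreated cells; mean ± SD, n = 3 independent experiments.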

[10] = target: Histone deacetylase 1 (Homo sapiens) (UniProt Q13547); assay: Inhibition of recombinant HDAC1 catalytic domain (unknown origin) using HDAC substrate at 1 mM preincubated for 1 hr followed by substrate addition measured after 30 mins by fluorescence assay relative to control
In short: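 Recombinant HDAC1 was mixed with compound in assay buffer, and the reaction was started with HDAC substrate for 30 min at 37 °C in the dark. Developer was then added for 15 min at room temperature. Fluorescence was read at ex 365 nm / em 410–460 nm and compared with untreated control; mean ± SD of three independent experiments.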

Row | Structure (SMILES) | Activity (Homo sapiens [1]) | Activity (Homo sapiens [2]) | Activity (THP-1 [3]) | Activity (THP-1 [4]) | Activity (Homo sapiens [5]) | Activity (Homo sapiens [6]) | fold change (FC) [7] | fold change (FC) [8] | inhibition [9] | inhibition [10]
1 | CC(/C=C/C(=O)NO)=C\[C@@H](C)C(=O)c1ccc(N(C)C)cc1 | Active | Active | – | – | – | – | – | – | – | –
2 | O=C(O)/C=C\CCCCCCCO | – | – | inactive | Active | Active | Active | 2.47 | 1.29 | Active | 50%
